Source: ChEMBL document CHEMBL3862036, “Biphenyl Pyridazinone Derivatives as Inhaled PDE4 Inhibitors: Structural Biology and Structure-Activity Relationships” (J Med Chem, 2016)

Assays:
[1] = Inhibition of PDE4 in human whole blood assessed as reduction in LPS-induced TNFalpha production incubated for 24 hrs by ELISA; format: tissue-based
Outline: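 Human whole blood was preincubated with LPS (final 1 μg/mL) for 10 min at 37 °C with rocking. 200 μL was added to wells holding increasing inhibitor concentrations in 100% DMSO. Plates were incubated 24 h at 37 °C under agitation, then placed on ice, diluted with PBS and centrifuged at 800g, 4 °C, for 15 min before TNF-α measurement.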

[2] = Inhibition of PDE4 in PBMC (unknown origin) assessed as reduction in LPS-induced TNFalpha production incubated for 24 hrs by ELISA; conditions: Homo sapiens
[3] = tested on: Rattus norvegicus; experiment: Anti-inflammatory activity in Sprague-Dawley rat assessed as inhibition of LPS-induced neutrophilia at 1000 ug/kg, it administered as suspension with Penn-Century micro-sprayer aerosolizer dosed 18 hrs before LPS challenge and measured 22 hrs post dose; format: functional; conditions: inhaled or nasal
Outline: (§1)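 Suspensions in PBS/0.2% Tween 80 were homogenized, with lower doses made by 1:10 dilutions. 0.2 mL was given intratracheally by MicroSprayer to isoflurane-anesthetized fasted male Sprague-Dawley rats (230–280 g). At 1 or 18 h, rats received nebulized LPS (30 mL of a 1:100 PBS dilution of 100 mg/10 mL stock) over 40 min. Four hours later, BAL neutrophils were counted by flow cytometry.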

[4] = tested on: Rattus norvegicus; experiment: Anti-inflammatory activity in Sprague-Dawley rat assessed as inhibition of LPS-induced neutrophilia at 1000 ug/kg, it administered as dry powder with lactose carrier through Penn-Century insufflator dosed 18 hrs before LPS challenge and measured 22 hrs post dose; format: functional
Outline: (§2)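 Compounds were micronized, comixed with lactose, and 5 mg of the mixture was insufflated intratracheally into isoflurane-anesthetized fasted male Sprague-Dawley rats (230–280 g). LPS aerosol (30 mL of a 1:100 PBS dilution of 100 mg/10 mL stock) was nebulized for 40 min at 1 or 18 h post-dose. BAL was taken 4 h later and neutrophils counted by flow cytometry. Controls: lactose alone, lactose+LPS, fluticasone (10% in lactose).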

[5] = tested on: Rattus norvegicus; experiment: Anti-inflammatory activity in Sprague-Dawley rat assessed as inhibition of LPS-induced neutrophilia at 10 to 1000 ug/kg, it administered as suspension with Penn-Century micro-sprayer aerosolizer dosed 1 hrs before LPS challenge and measured 5 hrs post dose; format: functional; conditions: inhaled or nasal; outline: as §1
[6] = Drug metabolism in human liver S9 fraction assessed as glucuronidation in presence of PAPS and UDPGA incubated for 20 mins; format: ADME, subcellular; conditions: read-out: Drug metabolism
[7] = tested on: Rattus norvegicus; experiment: Anti-inflammatory activity in Sprague-Dawley rat assessed as inhibition of LPS-induced neutrophilia at 1000 ug/kg, it administered as dry powder with lactose carrier through Penn-Century insufflator dosed 1 hrs before LPS challenge and measured 5 hrs post dose; format: functional; outline: as §2
[8] = tested on: Rattus norvegicus; experiment: Anti-inflammatory activity in Sprague-Dawley rat assessed as inhibition of LPS-induced neutrophilia at 25 ug/kg, it administered as suspension with Penn-Century micro-sprayer aerosolizer dosed 1 hrs before LPS challenge and measured 5 hrs post dose; format: functional; conditions: inhaled or nasal; outline: as §1
[9] = target: Adenosine receptor A2a (Homo sapiens, UniProt P29274); experiment: Antagonist activity at adenosine A2a receptor (unknown origin)
Adenosine receptor A2a, sequence (P29274 whole entry): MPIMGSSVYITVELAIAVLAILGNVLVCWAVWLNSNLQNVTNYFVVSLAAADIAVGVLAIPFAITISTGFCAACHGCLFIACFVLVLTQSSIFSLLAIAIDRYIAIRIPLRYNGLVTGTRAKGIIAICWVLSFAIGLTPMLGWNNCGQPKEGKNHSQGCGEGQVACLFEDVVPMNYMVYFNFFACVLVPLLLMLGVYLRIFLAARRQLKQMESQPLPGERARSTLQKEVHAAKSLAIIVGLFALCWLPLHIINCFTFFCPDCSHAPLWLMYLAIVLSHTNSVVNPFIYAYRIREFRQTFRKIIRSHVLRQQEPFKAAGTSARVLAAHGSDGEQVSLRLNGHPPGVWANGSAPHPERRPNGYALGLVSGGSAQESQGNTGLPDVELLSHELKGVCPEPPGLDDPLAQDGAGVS

[10] = target: T1, Adenosine receptor A1 (Homo sapiens, UniProt P30542); experiment: Antagonist activity at adenosine A1 receptor (unknown origin)
T1 sequence (P30542 whole entry): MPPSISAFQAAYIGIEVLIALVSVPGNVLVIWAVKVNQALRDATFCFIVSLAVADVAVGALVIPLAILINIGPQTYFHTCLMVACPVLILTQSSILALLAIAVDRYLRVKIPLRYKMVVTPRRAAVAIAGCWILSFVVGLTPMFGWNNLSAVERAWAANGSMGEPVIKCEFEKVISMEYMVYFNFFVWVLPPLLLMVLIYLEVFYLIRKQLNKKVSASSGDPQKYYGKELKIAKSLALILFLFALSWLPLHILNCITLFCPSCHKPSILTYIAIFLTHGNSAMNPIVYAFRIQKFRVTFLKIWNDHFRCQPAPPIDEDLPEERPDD

[11] = target: T2, Adenosine receptor A2b (Homo sapiens, UniProt P29275); experiment: Antagonist activity at adenosine A2b receptor (unknown origin)
T2 sequence (P29275 whole entry): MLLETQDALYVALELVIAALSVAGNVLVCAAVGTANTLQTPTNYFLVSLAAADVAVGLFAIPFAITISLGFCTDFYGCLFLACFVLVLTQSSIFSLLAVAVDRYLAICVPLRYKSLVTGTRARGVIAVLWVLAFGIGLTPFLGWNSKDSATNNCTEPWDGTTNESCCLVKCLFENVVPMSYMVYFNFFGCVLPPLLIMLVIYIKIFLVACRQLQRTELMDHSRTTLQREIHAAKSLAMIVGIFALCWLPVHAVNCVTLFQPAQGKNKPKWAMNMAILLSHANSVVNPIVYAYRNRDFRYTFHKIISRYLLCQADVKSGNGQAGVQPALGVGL

[12] = tested on: Rattus norvegicus; experiment: Anti-inflammatory activity in Sprague-Dawley rat assessed as inhibition of LPS-induced neutrophilia at 100 ug/kg, it administered as suspension with Penn-Century micro-sprayer aerosolizer dosed 1 hrs before LPS challenge and measured 5 hrs post dose; format: functional; conditions: inhaled or nasal; outline: as §1
[13] = tested on: Rattus norvegicus; experiment: Anti-inflammatory activity in Sprague-Dawley rat assessed as inhibition of LPS-induced neutrophilia at 100 ug/kg, it administered as suspension with Penn-Century micro-sprayer aerosolizer dosed 18 hrs before LPS challenge and measured 22 hrs post dose; format: functional; conditions: inhaled or nasal; outline: as §1
[14] = tested on: Rattus norvegicus; experiment: Anti-inflammatory activity in Sprague-Dawley rat assessed as inhibition of LPS-induced neutrophilia at 1000 ug/kg, it administered as suspension with Penn-Century micro-sprayer aerosolizer dosed 1 hrs before LPS challenge and measured 5 hrs post dose; format: functional; conditions: inhaled or nasal; outline: as §1
[15] = Pro-inflammatory activity in Sprague-Dawley rat assessed as induction of neutrophilia at 1000 ug/kg, it administered as dry powder with lactose carrier through Penn-Century insufflator; conditions: in vivo, inhaled_or_intranasal, 1 mg/kg
[16] = tested on: Rattus norvegicus; experiment: Anti-inflammatory activity in Sprague-Dawley rat assessed as inhibition of LPS-induced neutrophilia at 300 ug/kg, it administered as suspension with Penn-Century micro-sprayer aerosolizer dosed 18 hrs before LPS challenge and measured 22 hrs post dose; format: functional; conditions: inhaled or nasal; outline: as §1

Structure (SMILES) | IC50 [1] [nM] | IC50 [2] [nM] | IC50 [9] [nM] | IC50 [10] [nM] | IC50 [11] [nM] | also measured
CCn1nc(-c2cccc(-c3cc(F)ccc3O)c2)cc(NC(=O)Nc2c(Cl)cncc2Cl)c1=O | 207 | 0.88 |  |  |  | inhibition in vivo at 1 mg/kg [3]: 14%; inhibition in vivo at 1 mg/kg [4]: 0%; ED50 [5]: 0.101 mg/kg; metabolised at 20 min [6]: 8%; inhibition in vivo at 1 mg/kg [7]: 51%
CCn1nc(-c2cccc(-c3cc(C(=O)NCCO)cc(C(=O)NCCN4CCCCC4)c3)c2)cc(NC(=O)Nc2c(Cl)cncc2Cl)c1=O |  | 0.31 | > 1000 | > 1000 | > 268 | inhibition in vivo at 0.025 mg/kg [8]: 33%
CCOc1cc(C(=O)NC2CC2)cc(-c2cccc(-c3cc(NC(=O)Nc4c(Cl)cncc4Cl)c(=O)n(CC)n3)c2)c1 |  | 0.24 | > 1000 | 59 | > 1000 | inhibition in vivo at 0.025 mg/kg [8]: 26%
CCn1nc(-c2cccc(-c3cc(C(=O)NCCN4CCOCC4)cc(C(=O)NC4CC4)c3)c2)cc(NC(=O)Nc2c(Cl)cncc2Cl)c1=O |  |  | > 1000 | > 1000 | > 1000 | inhibition in vivo at 0.025 mg/kg [8]: 55%; inhibition in vivo at 0.1 mg/kg [13]: 29%
CCn1nc(-c2cccc(-c3cc(C#N)cc(C(=O)NC4CC4)c3)c2)cc(NC(=O)Nc2c(Cl)cncc2Cl)c1=O |  | 0.19 | > 1000 | 634 | > 1000 | 
CCn1nc(-c2cccc(Br)c2)cc(NC(=O)Nc2c(Cl)cncc2Cl)c1=O |  | 3.7 |  |  |  | 
CCn1nc(-c2cccc(-c3ccccc3C(=O)O)c2)cc(NC(=O)Nc2c(Cl)cncc2Cl)c1=O |  | 10.3 |  |  |  | 
CCn1nc(-c2cccc(-c3cccc(C(=O)NC4CC4)c3)c2)cc(NC(=O)Nc2c(Cl)cncc2Cl)c1=O | 69 | 0.3 | 33 | 10 | 120 | inhibition in vivo at 1 mg/kg [3]: 43%; inhibition in vivo at 1 mg/kg [4]: 42%; ED50 [5]: 0.024 mg/kg; fold change (FC) [15]: 1; inhibition in vivo at 0.1 mg/kg [12]: 70%; inhibition in vivo at 1 mg/kg [7]: 55%
CCn1nc(-c2cccc(-c3cccc(CC(=O)O)c3)c2)cc(NC(=O)Nc2c(Cl)cncc2Cl)c1=O | 190 | 0.54 | 434 | 5 | 263 | inhibition in vivo at 1 mg/kg [3]: 16%; inhibition in vivo at 1 mg/kg [14]: 66%; metabolised at 20 min [6]: 56%
CCn1nc(-c2cccc(-c3ccccc3O)c2)cc(NC(=O)Nc2c(Cl)cncc2Cl)c1=O | 75 | 1.4 |  |  |  | metabolised at 20 min [6]: 1.7%
CCn1nc(-c2cccc(-c3ccc(O)nc3)c2)cc(NC(=O)Nc2c(Cl)cncc2Cl)c1=O | 100 | 1.1 |  |  |  | 
CCn1nc(-c2cccc(-c3ccc(F)c(C(=O)O)c3)c2)cc(NC(=O)Nc2c(Cl)cncc2Cl)c1=O |  | 26.3 |  |  |  | 
CCn1nc(-c2cccc(-c3cccc(CC(=O)NCCCCCCCN(C)CCO)c3)c2)cc(NC(=O)Nc2c(Cl)cncc2Cl)c1=O | 525 | 4.9 | 59 | 28 | 459 | 
CCn1nc(-c2cccc(-c3cccc(C(=O)O)c3)c2)cc(NC(=O)Nc2c(Cl)cncc2Cl)c1=O |  | 2.17 | 270 | 17 | 222 | metabolised at 20 min [6]: 9%
CCn1nc(-c2cccc(-c3cncc(C(=O)O)c3)c2)cc(NC(=O)Nc2c(Cl)cncc2Cl)c1=O |  | 11.6 |  |  |  | metabolised at 20 min [6]: 35%
CCn1nc(-c2cccc(-c3cc(C(=O)NCC[C@H]4CCCN4C)cc(C(=O)NC4CC4)c3)c2)cc(NC(=O)Nc2c(Cl)cncc2Cl)c1=O |  | 0.3 | > 1000 | 399 | 146 | inhibition in vivo at 0.025 mg/kg [8]: 42%; inhibition in vivo at 0.1 mg/kg [13]: 37%
CCn1nc(-c2cccc(-c3cccc(C(=O)NCCC4CCCN4C)c3)c2)cc(NC(=O)Nc2c(Cl)cncc2Cl)c1=O (stereo not given) | 70 | 0.19 | 5 | 2 |  | inhibition in vivo at 0.1 mg/kg [12]: 70%; inhibition in vivo at 0.1 mg/kg [13]: 57%

Now from value to compound, other results behind:

IC50 [1] [nM] | IC50 [2] [nM] | IC50 [9] [nM] | IC50 [10] [nM] | IC50 [11] [nM] | Structure (SMILES) | also measured
120 | 0.2 |  |  |  | CCn1nc(-c2cccc(-c3ccc(C(N)=O)cc3)c2)cc(NC(=O)Nc2c(Cl)cncc2Cl)c1=O | 
57 | 0.24 | 41 | 13 | 206 | CCn1nc(-c2cccc(-c3cccc(C(=O)NCCCCCCCN(C)CCO)c3)c2)cc(NC(=O)Nc2c(Cl)cncc2Cl)c1=O | inhibition in vivo at 1 mg/kg [3]: 27%; inhibition in vivo at 0.1 mg/kg [12]: 79%
 | 21 |  |  |  | CCn1nc(-c2ccccc2)c(C(C)=O)c(Nc2ccc(C(=O)O)cc2)c1=O | 
 | 0.8 |  |  |  | CCn1nc(-c2cccc(-c3cccc(O)c3F)c2)cc(NC(=O)Nc2c(Cl)cncc2Cl)c1=O | 
 | 0.88 | > 1000 | 81 | > 1000 | CCn1nc(-c2cccc(-c3cc(OCC4CC4)cc(C(=O)NCCN4CCCCC4)c3)c2)cc(NC(=O)Nc2c(Cl)cncc2Cl)c1=O | inhibition in vivo at 0.025 mg/kg [8]: 60%
257 | 0.68 | > 1000 | 184 | > 1000 | CCn1nc(-c2cccc(-c3ccc(CC(=O)O)cc3)c2)cc(NC(=O)Nc2c(Cl)cncc2Cl)c1=O | inhibition in vivo at 1 mg/kg [3]: 10%; ED50 [5]: 0.149 mg/kg; inhibition in vivo at 1 mg/kg [14]: 80%; metabolised at 20 min [6]: 32%
154 | 2.9 |  |  |  | CCn1nc(-c2cccc(-c3ccc(O)cc3F)c2)cc(NC(=O)Nc2c(Cl)cncc2Cl)c1=O | metabolised at 20 min [6]: 27%
67 | 0.09 |  |  |  | CCn1nc(-c2cccc(-c3cccc(C(N)=O)c3)c2)cc(NC(=O)Nc2c(Cl)cncc2Cl)c1=O | inhibition in vivo at 1 mg/kg [3]: 20%; inhibition in vivo at 1 mg/kg [4]: 15%; ED50 [5]: 0.067 mg/kg; inhibition in vivo at 1 mg/kg [7]: 48%
202 | 1.3 |  |  |  | CCn1nc(-c2cccc(-c3ccc(F)cc3O)c2)cc(NC(=O)Nc2c(Cl)cncc2Cl)c1=O | 
 | 0.4 | > 1000 | 324 | > 1000 | CCn1nc(-c2cccc(-c3cc(C(=O)NC4CC4)cc(C(=O)NC4CC4)c3)c2)cc(NC(=O)Nc2c(Cl)cncc2Cl)c1=O | inhibition in vivo at 0.025 mg/kg [8]: 54%; inhibition in vivo at 0.3 mg/kg [16]: 27%
 | 6.6 |  |  |  | CCn1nc(-c2cccc(-c3cc(C(=O)O)ccc3F)c2)cc(NC(=O)Nc2c(Cl)cncc2Cl)c1=O | 
 | 0.35 | > 1000 | > 1000 | 95 | CCn1nc(-c2cccc(-c3cc(C(=O)NCCN4CCCCC4)cc(C(=O)NC4CC4)c3)c2)cc(NC(=O)Nc2c(Cl)cncc2Cl)c1=O | inhibition in vivo at 0.025 mg/kg [8]: 25%
